# Source: ChEMBL document CHEMBL1122835, “Synthesis and pharmacology of the potent angiotensin-converting enzyme inhibitor N-[1(S)-(ethoxycarbonyl)-3-phenylpropyl]-(S)-alanyl-(S)-pyroglutamic acid” (J Med Chem, 1985)
# Key:
# Canis familiaris [1] = experiment: Effect on pressor response of angiotensin I in anesthetized dog, dose 0.9 mg/kg administered intravenously; format: functional, Canis lupus familiaris; details: route intravenous
# Outline: (§1)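 Mongrel dogs, 7.3–15.5 kg, anesthetized with barbital/pentobarbital iv, tracheotomized and vagotomized, n = 4. Cumulative iv doses in saline (0.2 mL/kg) spaced 30 min apart. AI and AII 1 μg/kg iv challenges given after each dose; the second pre-dose set served as control.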
# Canis familiaris [2] = experiment: Effect on pressor response of angiotensin I in conscious dog at 60-65 min, dose 0.5 mg/kg administered orally; format: functional, Canis lupus familiaris; details: route oral
# Outline: (§2)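 Conscious fasted mongrel dogs of both sexes, 6.8–15.3 kg, with femoral cannulas. Drug given orally in 0.25% methylcellulose with 3% glycerin (2 mL/kg), n = 4 per dose. AI 0.3, AII 0.1 and NE 1 μg/kg iv challenges. The second pre-dose set served as control; response measured at 60–65 min post-dose.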
# Canis familiaris [3] = experiment: Effect on pressor response of angiotensin II in anesthetized dog, dose 0.9 mg/kg administered intravenously; format: functional, Canis lupus familiaris; details: route intravenous; outline: as §1
# Canis familiaris [4] = experiment: Effect on pressor response of angiotensin II in conscious dog at 60-65 min, dose 1 mg/kg administered orally; format: functional, Canis lupus familiaris; details: route oral; outline: as §2
# Rattus norvegicus [5] = experiment: Percent change was determined in bradykinin depressor response in anesthetized normotensive rat, administered intravenously at dose 0.010 mg/kg; format: functional; details: dose 0.01 mg/kg; route intravenous
# Outline: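 Male Charles River CD rats (380–500 g), pentobarbital Na 15 mg/kg plus barbital 220 mg/kg ip, tracheotomized, femoral artery/vein cannulated, kept at 37 °C. Control bradykinin 1 μg/kg iv depressor response, separate from angiotensin tests; drug iv in 0.9% saline (1 mL/kg, free base) 10 min later, Bk 5 min after each cumulative dose (0.0033–0.27 mg/kg). Maximum fall in arterial pressure versus control response; N = 8.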
# Rattus norvegicus [6] = experiment: Percent decrease in angiotensin I pressor response was measured in rat, administered intravenously at dose 0.030 mg/kg; format: functional; details: dose 0.03 mg/kg; route intravenous
# Outline: (§3)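 Anesthetized (pentobarbital Na 15 mg/kg + barbital 220 mg/kg ip), tracheotomized male Charles River CD rats, 380–500 g, femoral cannulas, heated board at 37 °C. Control pressor responses to angiotensin I 0.3 μg/kg then angiotensin II 0.1 μg/kg iv; drug iv in 0.9% saline (free base), AI and AII repeated at 5-min intervals, cumulative 0.01–0.81 mg/kg. Peak arterial pressure rise versus control.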
# Rattus norvegicus [7] = experiment: Percent decrease in angiotensin I pressor response was measured in rat, administered intravenously at dose 0.090 mg/kg; format: functional; details: dose 0.09 mg/kg; route intravenous; outline: as §3
# Rattus norvegicus [8] = experiment: Percent decrease in angiotensin I pressor response was measured in rat, administered intravenously at dose 0.27 mg/kg; format: functional; details: route intravenous; outline: as §3
# Rattus norvegicus [9] = experiment: Percent decrease in angiotensin I pressor response was measured in rat, administered intravenously at dose 0.81 mg/kg; format: functional; details: route intravenous; outline: as §3
# Rattus norvegicus [10] = experiment: Hypotensive activity was determined in low-sodium treated rat, dose 3 mg/kg administered orally at 2 hr; format: functional; details: route oral
# Outline: (§4)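 Male CD rats, 11 weeks old, kept on a sodium-deficient diet for 3 weeks and fasted overnight, were dosed orally with aqueous solutions (5 mL/kg), water as control. Systolic pressure measured by tail cuff at the stated post-dose time. ANOVA with Duncan's test.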
# Rattus norvegicus [11] = experiment: Hypotensive activity was determined in low-sodium treated rat, dose 30 mg/kg administered orally at 2 hr; format: functional; details: route oral; outline: as §4
# Rattus norvegicus [12] = experiment: Hypotensive activity was determined in low-sodium treated rat, dose 30 mg/kg administered orally at 5 hr; format: functional; details: route oral; outline: as §4
# Rattus norvegicus [13] = experiment: Decrease in systolic blood pressure of Spontaneous Hypertensive Rats (SHR) pretreated with hydrochlorothiazide upon oral administration at 3 mm/kg; format: functional, Artery
# Outline: (§5)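 Male SHR, 13 weeks old, given HCTZ 25 mg/kg po in 0.25% methylcellulose daily for 3 days. Drug given orally in water (5 mL/kg) 1 h after the third dose. Tail-cuff systolic pressure and pulse-count heart rate taken 1.5 h later after 20 min warming at 38 °C. ANOVA with Duncan's test; ED30 by linear regression.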
# Rattus norvegicus [14] = species on record: Rattus norvegicus; experiment: Dose required to reduce systolic blood pressure by 30 mmHg in renal hypertensive rat; format: functional; details: Artery
# Outline: (§6)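 Renal hypertensive rats were prepared by clipping the left renal artery (0.22-mm clip) in 4-week-old male CD rats and held 6 weeks. Overnight-fasted rats were dosed orally with aqueous solution (5 mL/kg), water as control. Tail-cuff systolic pressure and heart rate measured 2 h post-dose. ANOVA with Duncan's test; ED30 by linear regression.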
# Rattus norvegicus [15] = experiment: Effective dose to produce ACE inhibition in rat, administered intravenously; format: functional; details: iv
# Outline: (§7)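 Male Charles River CD rats, 380–500 g, anesthetized with pentobarbital Na 15 mg/kg plus barbital 220 mg/kg ip, held at 37 °C. Femoral artery pressure recorded. AI 0.3 μg/kg and AII 0.1 μg/kg given iv as challenges. Cumulative iv drug in saline, 0.01–0.81 mg/kg, each dose followed by AI/AII challenges at 5-min intervals. ED50 = 50% change from control response, by linear regression.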
# Rattus norvegicus [16] = experiment: Change in heart rate was determined at a dose 30 mg/kg; format: functional; outline: as §5
# Rattus norvegicus [17] = experiment: Change in heart rate was determined in renal hypertensive rat, administered orally at a dose 10 mg/kg; format: functional; details: route oral; outline: as §6
# Rattus norvegicus [18] = experiment: Change in heart rate was determined in renal hypertensive rat, administered orally at a dose 3 mg/kg; format: functional; details: route oral; outline: as §6
# Rattus norvegicus [19] = experiment: Effect on vasopressor response caused by angiotensin I (AI) in anesthetized normotensive rat, administered intravenously at dose 0.010 mg/kg; format: functional; details: dose 0.01 mg/kg; route intravenous; outline: as §7
# Rattus norvegicus [20] = experiment: Effect on vasopressor response caused by angiotensin I (AI) in anesthetized normotensive rat, administered intravenously at dose 0.030 mg/kg; format: functional; details: dose 0.03 mg/kg; route intravenous; outline: as §7
# Rattus norvegicus [21] = experiment: Effect on vasopressor response caused by angiotensin I (AI) in anesthetized normotensive rat, administered intravenously at dose 0.090 mg/kg; format: functional; details: dose 0.09 mg/kg; route intravenous; outline: as §7
# Rattus norvegicus [22] = experiment: Effect on vasopressor response caused by angiotensin I (AI) in anesthetized normotensive rat, administered intravenously at dose 0.81 mg/kg; format: functional; details: route intravenous; outline: as §7
# Rattus norvegicus [23] = experiment: Activity against the bradykinin Response in anesthetized normotensive rat, administered intravenously at dose 0.0033 mg/kg; format: functional; details: route intravenous
# Outline: (§8)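 Anesthetized (pentobarbital/barbital ip) male Charles River CD rats, 380–500 g, kept at 37 °C. Femoral artery blood pressure recorded. Control depressor response to bradykinin 1 μg/kg iv, then cumulative iv drug in 0.9% saline (1 mL/kg), 0.0033–0.27 mg/kg. Bk challenge 5 min after each dose. ED50 = dose giving a 50% change from control, by linear regression; N = 8.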
# Rattus norvegicus [24] = experiment: Activity against the bradykinin Response in anesthetized normotensive rat, administered intravenously at dose 0.010 mg/kg; format: functional; details: dose 0.01 mg/kg; route intravenous; outline: as §8
# Rattus norvegicus [25] = experiment: Activity against the bradykinin Response in anesthetized normotensive rat, administered intravenously at dose 0.030 mg/kg; format: functional; details: dose 0.03 mg/kg; route intravenous; outline: as §8
# Rattus norvegicus [26] = experiment: Activity against the bradykinin Response in anesthetized normotensive rat, administered intravenously at dose 0.090 mg/kg; format: functional; details: dose 0.09 mg/kg; route intravenous; outline: as §8
# Canis familiaris [27] = experiment: Effect on pressor response of angiotensin I in conscious dog at 60-65 min, dose 1 mg/kg administered orally; format: functional, Canis lupus familiaris; details: route oral; outline: as §2
smiles,measurement,setting,value
CCOC(=O)[C@H](CCc1ccccc1)N[C@@H](C)C(=O)N1C(=O)CC[C@H]1C(=O)O,Blood pressure,Canis familiaris [1],28 mmHg
same,Blood pressure,Canis familiaris [2],47 mmHg
same,Blood pressure,Canis familiaris [3],73 mmHg
same,Blood pressure,Canis familiaris [4],48 mmHg
same,Change,Rattus norvegicus [5],61%
same,Decrease,Rattus norvegicus [6],19%
same,Decrease,Rattus norvegicus [7],31%
same,Decrease,Rattus norvegicus [8],63%
same,Decrease,Rattus norvegicus [9],92%
same,Activity,Rattus norvegicus [10],154 mmHg
same,Activity,Rattus norvegicus [11],135 mmHg
same,Activity,Rattus norvegicus [12],132 mmHg
same,Blood pressure,Rattus norvegicus [13],211 mmHg
same,ED30,Rattus norvegicus [14],5.9 mg/kg
same,ED50,Rattus norvegicus [15],0.13 mg/kg
same,Heart rate,Rattus norvegicus [16],381 beats min-1
same,Heart rate,Rattus norvegicus [17],438 beats min-1
same,Heart rate,Rattus norvegicus [18],460 beats min-1
same,Response,Rattus norvegicus [19],45 mmHg
same,Response,Rattus norvegicus [20],39 mmHg
same,Response,Rattus norvegicus [21],33 mmHg
same,Response,Rattus norvegicus [22],4 mmHg
same,Response,Rattus norvegicus [23],-44 mmHg
same,Response,Rattus norvegicus [24],-58 mmHg
same,Response,Rattus norvegicus [25],-61 mmHg
same,Response,Rattus norvegicus [26],-61 mmHg
same,Blood pressure,Canis familiaris [27],23 mmHg
